Assay results: ChEMBL document CHEMBL4024799, “Synthesis and Biological Characterization of Aryl Uracil Inhibitors of Hepatitis C Virus NS5B Polymerase: Discovery of ABT-072, a trans-Stilbene Analog with Good Oral Bioavailability” (J Med Chem, 2018)
In brackets after ≈: the same amount, converted by molar mass.

Assays:
Hepatitis C virus [1] = assay: Antiviral activity against HCV genotype 1b Con1 infected in human HuH7 cells harboring HCV subgenomic bicistronic replicon after 3 days by luciferase reporter gene assay; assay type: functional, cell-based, Hepacivirus hominis; conditions: genotype 1b Con1, Huh-7, 72 h
In short: (§1)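 Subgenomic genotype 1a (H77) or 1b (Con1) replicons carrying firefly luciferase, transfected into Huh-7 cells. Replication inhibition was read as luciferase level in cell lysate on a luminometer and reported as EC50. Runs were done without human plasma or with 40% human plasma added, to assess inhibitor–protein binding.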

[2] = Aqueous solubility of the compound at pH 7.2; assay type: physicochemical; conditions: buffer
[3] = Ratio of plasma concentration in Sprague-Dawley rat at 5 mg/kg, po to EC50 for HCV genotype 1b Con1 infected in human HuH7 cells harboring HCV subgenomic bicistronic replicon
[4] = Stability in rat liver microsomes assessed as parent compound remaining after 30 mins; assay type: ADME, microsome; conditions: read-out: Stability
In short: (§2)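 Compound incubated 30 min with human or rat liver microsomes; percent of parent compound remaining reported.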

Rattus norvegicus = assay: Time at which plasma concentration stays above HCV genotype 1b Con1 replicon EC50 in Sprague-Dawley rat at 5 mg/kg, po
[5] = Plasma concentration in Sprague-Dawley rat at 5 mg/kg, po up to 8 hrs; assay type: ADME, organism-based
In short: (§3)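 Sprague-Dawley rats, n = 3 per experiment; solution in DMSO:PEG400 (1:9, v/v) given IV or oral; 5 mg/kg for both routes, and 30 mg/kg oral; plasma t1/2, Vss, clearance, Cmax, AUC and F% determined.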

[6] = AUC in Sprague-Dawley rat at 5 mg/kg, po; assay type: ADME, organism-based; conditions: in vivo; in short: as §3
[7] = Inhibition of HCV genotype 1a H77 NS5B RNA dependent RNA polymerase assessed as reduction in [3H]UTP incorporation in to RNA preincubated for 15 mins followed by [3H]UTP addition measured after 3 hrs by microbeta scintillation counting method; set-up: species or system Hepatitis C virus (isolate H77)
In short: (§4)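 NS5B polymerase from genotype 1a (H77) or 1b (BK); formation of RNA product measured as 3H-UTP incorporation by scintillation counting; IC50 calculated with a standard IC50 equation.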

[8] = Plasma clearance in Sprague-Dawley rat at 5 mg/kg, iv; assay type: ADME, organism-based; in short: as §3
[9] = Inhibition of HCV genotype 1b BK NS5B RNA dependent RNA polymerase assessed as reduction in [3H]UTP incorporation in to RNA preincubated for 15 mins followed by [3H]UTP addition measured after 3 hrs by microbeta scintillation counting method; set-up: species or system Hepatitis C virus (isolate BK); in short: as §4
[10] = Stability in human liver microsomes assessed as parent compound remaining after 30 mins; assay type: ADME, microsome; conditions: read-out: Stability; in short: as §2
[11] = Passive permeability of the compound by PAMPA; assay type: physicochemical; conditions: read-out: permeability
Hepatitis C virus [12] = assay: Antiviral activity against HCV genotype 1a H77 infected in human HuH7 cells harboring HCV subgenomic bicistronic replicon after 3 days in presence of 40% human plasma by luciferase reporter gene assay; assay type: functional, cell-based, Hepacivirus hominis; conditions: genotype 1a H77, Huh-7, 72 h; in short: as §1
Hepatitis C virus [13] = assay: Antiviral activity against HCV genotype 1b Con1 infected in human HuH7 cells harboring HCV subgenomic bicistronic replicon after 3 days in presence of 40% human plasma by luciferase reporter gene assay; assay type: functional, cell-based, Hepacivirus hominis; conditions: genotype 1b Con1, Huh-7, 72 h; in short: as §1
[14] = Half life in Sprague-Dawley rat at 5 mg/kg, po; assay type: ADME, organism-based; conditions: in vivo; in short: as §3
[15] = Oral bioavailability in Sprague-Dawley rat at 5 mg/kg; assay type: ADME, organism-based; conditions: in vivo; in short: as §3
[16] = Cmax in Sprague-Dawley rat at 5 mg/kg, po; assay type: ADME, organism-based; set-up: dose 5 mg/kg, route oral; conditions: in vivo; in short: as §3
Hepatitis C virus [17] = assay: Antiviral activity against HCV genotype 1a H77 infected in human HuH7 cells harboring HCV subgenomic bicistronic replicon after 3 days by luciferase reporter gene assay; assay type: functional, cell-based, Hepacivirus hominis; conditions: genotype 1a H77, Huh-7, 72 h; in short: as §1

SMILES	EC50 (Hepatitis C virus [1]) [nM]	solubility [2] [µM]	Ratio [3]	remaining at 0.5 h [4] [%]	Time (Rattus norvegicus) [h]	concentration at 8 h [5] [nM]	AUC [6] [ng·h/mL]	IC50 [7] [nM]	clearance [8] [mL/min/kg]	IC50 [9] [nM]	remaining at 0.5 h [10] [%]	Papp [11] [×10⁻⁶ cm/s]	EC50 (Hepatitis C virus [12]) [nM]	EC50 (Hepatitis C virus [13]) [nM]	half-life [14] [h]	bioavailability [15] [%]	Cmax [16] [ng/mL]	EC50 (Hepatitis C virus [17]) [nM]	solubility ([2]; read-out: solubility) [µM]
COc1c(/C=C/c2ccc(NS(C)(=O)=O)cc2)cc(N2CCC(=O)NC2=O)cc1C(C)(C)C	1.1	10.3 (≈ 4.86 µg/mL)	>60	33.5	8	> 200	1520	0.3	10.7	0.7	48.1	0.92	50	3.1	2.3	18	260	3.1	–
COc1c(CNc2ccc(NS(C)(=O)=O)cc2)cc(N2CCC(=O)NC2=O)cc1C(C)(C)C	522	–	–	58	–	–	–	80	–	270	67	0.41	–	–	–	–	–	–	90.8 (≈ 43.1 µg/mL)
COc1c(C(=O)N(C)c2ccc(NS(C)(=O)=O)cc2)cc(N2CCC(=O)NC2=O)cc1C(C)(C)C	1550	–	–	83	–	–	–	140	–	273	64	0.25	–	–	–	–	–	–	> 50
COc1c(/C=C/c2ccc(NS(C)(=O)=O)c(F)c2)cc(-n2ccc(=O)[nH]c2=O)cc1C(C)(C)C	2.1	–	–	–	–	–	10400	–	6.33	–	–	–	–	5.3	3.7	76	–	13.8	15.5 (≈ 7.56 µg/mL)
COc1c(COc2ccc(NS(C)(=O)=O)cc2)cc(N2CCC(=O)NC2=O)cc1C(C)(C)C	53	–	–	80	–	–	–	100	–	167	> 85	7.47	–	321	–	–	–	–	3 (≈ 1.43 µg/mL)
COc1c(C#Cc2ccc(NS(C)(=O)=O)cc2)cc(N2CCC(=O)NC2=O)cc1C(C)(C)C	3.9	–	–	50	–	–	350	1.1	31.7	3	35.8	0.83	–	29.8	3	14	60	–	2.3 (≈ 1.08 µg/mL)
COc1c(/C=C(\C)c2ccc([N+](=O)[O-])cc2)cc(N2CCC(=O)NC2=O)cc1C(C)(C)C	12.4	–	–	36.5	–	–	–	4.9	–	16.7	18.5	0.58	–	82.8	–	–	–	–	< 2
COc1c(CCc2ccc(NS(C)(=O)=O)cc2)cc(N2CCC(=O)NC2=O)cc1C(C)(C)C	39.1	–	–	1.6	–	–	–	26.5	–	40.3	2.5	4.06	–	91.3	–	–	–	–	18.8 (≈ 8.9 µg/mL)
COc1c(C(=O)Nc2ccc(NS(C)(=O)=O)cc2)cc(N2CCC(=O)NC2=O)cc1C(C)(C)C	19	–	–	> 85	–	–	50	10.8	25	21.7	> 85	0.25	–	22	–	–	–	–	< 1.5
COc1c(NC(=O)c2ccc(NS(C)(=O)=O)cc2)cc(N2CCC(=O)NC2=O)cc1C(C)(C)C	29	–	–	> 85	–	–	–	8.8	–	46	> 85	0.22	–	21	–	–	–	–	32.8 (≈ 16 µg/mL)
COc1c(/C=C/c2ccc(NS(C)(=O)=O)cc2)cc(-n2cc(F)c(=O)[nH]c2=O)cc1C(C)(C)C	9.6	–	–	–	–	–	3120	–	14.2	–	–	–	–	59.4	3.7	52	–	89	15.5 (≈ 7.56 µg/mL)
COc1c(C2CC2c2ccc(NS(C)(=O)=O)cc2)cc(N2CCC(=O)NC2=O)cc1C(C)(C)C (stereo unspecified)	56	–	–	32.3	–	–	–	267	–	514	26.5	2.8	–	431	–	–	–	–	18.8 (≈ 9.13 µg/mL)
